# Data published in ChEMBL document CHEMBL5724801, “EUbOPEN Chemogenomics Library - Multiplex” (2024).
# Several values for one entry are separate records, joined by “and”; a condition that tells them apart may be missing. Equal values may be shown once.
# Tested on: HEK-293T
# Test: Multiplex assay against HEK293T
# Format: toxicity, cell-based
# Conditions: human
# How it was run: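 Live cells carried four stains from seeding: Hoechst33342, BioTracker Green Microtubule Cytoskeleton Dye, MitoTracker Red and Annexin V Alexa Fluor 680. They were imaged on a CQ1 microscope at 37°C and 5% CO2 after compound addition. Using CellPathfinder machine-learning gating, cells were split into Hoechst high-intensity objects or normal cells, normal cells into healthy, pyknosed or fragmented nuclei, and pyknosed cells into mitotic or apoptotic; tubulin, mitochondrial-mass and membrane-permeability phenotypes are per cents of healthy-nucleus cells.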
# [1] = 12 h, 1 µM, compound concentration 1 uM
# [2] = 12 h, 10 µM, compound concentration 10 uM
# [3] = 24 h, 1 µM, compound concentration 1 uM
# [4] = 24 h, 10 µM, compound concentration 10 uM
# [5] = 48 h, 1 µM, compound concentration 1 uM
# [6] = 48 h, 10 µM, compound concentration 10 uM
structure (smiles),measurement,setting,value
COc1cc(NC(=O)CCN2CCC(OC(=O)Nc3ccccc3-c3ccccc3)CC2)c(Cl)cc1CNC[C@H](O)c1ccc(O)c2[nH]c(=O)ccc12 [BATEFENTEROL],Population Apoptotic (%),[1],42% and 47%
same,Population Fragmented Nuclei (%),[1],4% and 3%
same,Population Healthy Nuclei (%),[1],81% and 78%
same,Population Hoechst High Intensity Objects (%),[1],7% and 8%
same,Population Membrane Permeable-Phenotype (%),[1],0%
same,Population Mitochondria Different-Phenotype (%),[1],65% and 84%
same,Population Mitotic Cells (%),[1],57% and 52%
same,Population Normal (%),[1],92% and 91%
same,Population Pyknosed Nuclei (%),[1],14% and 17%
same,Population Tubulin-Different-Phenotype (%),[1],44% and 41%
same,Total Cell Count,[1],420 and 285
same,Population Apoptotic (%),[2],100% and 52%
same,Population Hoechst High Intensity Objects (%),[2],31% and 11%
same,Population Membrane Permeable-Phenotype (%),[2],0% and 1%
same,Population Normal (%),[2],68% and 88%
same,Population Pyknosed Nuclei (%),[2],9% and 22%
same,Population Apoptotic (%),[3],44% and 41%
same,Population Fragmented Nuclei (%),[3],9% and 7%
same,Population Healthy Nuclei (%),[3],77% and 82%
same,Population Hoechst High Intensity Objects (%),[3],5% and 8%
same,Population Membrane Permeable-Phenotype (%),[3],0%
same,Population Mitochondria Different-Phenotype (%),[3],59% and 65%
same,Population Mitotic Cells (%),[3],55% and 58%
same,Population Normal (%),[3],94% and 91%
same,Population Pyknosed Nuclei (%),[3],12% and 9%
same,Population Tubulin-Different-Phenotype (%),[3],35% and 27%
same,Total Cell Count,[3],527 and 403
same,Population Membrane Permeable-Phenotype (%),[4],0%
same,Population Mitochondria Different-Phenotype (%),[4],100% and 89%
same,Population Normal (%),[4],66% and 93%
same,Population Pyknosed Nuclei (%),[4],0% and 19%
same,Population Tubulin-Different-Phenotype (%),[4],100% and 78%
same,Population Apoptotic (%),[5],35% and 51%
same,Population Fragmented Nuclei (%),[5],15% and 13%
same,Population Healthy Nuclei (%),[5],75% and 79%
same,Population Hoechst High Intensity Objects (%),[5],3%
same,Population Membrane Permeable-Phenotype (%),[5],0%
same,Population Mitochondria Different-Phenotype (%),[5],36% and 42%
same,Population Mitotic Cells (%),[5],65% and 48%
same,Population Normal (%),[5],96%
same,Population Pyknosed Nuclei (%),[5],8% and 6%
same,Population Tubulin-Different-Phenotype (%),[5],17%
same,Total Cell Count,[5],744 and 547
same,Population Apoptotic (%),[6],100% and 57%
same,Population Hoechst High Intensity Objects (%),[6],7%
same,Population Membrane Permeable-Phenotype (%),[6],0%
same,Population Mitochondria Different-Phenotype (%),[6],66% and 76%
same,Population Normal (%),[6],92%
same,Population Pyknosed Nuclei (%),[6],16% and 11%
same,Population Tubulin-Different-Phenotype (%),[6],66% and 74%
